IDH1 mut inh: IDH1 R132H (human) inhibition; O75874; IDH1 R132H reductase, diaphorase/resazurin fluorescence, 60 min; inhibition, % at 10 µM; 70,000 compounds, 0.18% hits; in the data active = inhibition above about 34%; inconclusive = no clear call, values can overlap the other calls; inactive = below about 11%;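 also: 0% = DMSO and 100% = no enzyme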
Pf Dd2 growth: inhibitors of Plasmodium falciparum Dd2 growth; activity change, % at 10 µM; 94,000 compounds, 2.3% hits; P. falciparum Dd2 growth, SYBR Green, 72 h; hits give low values; AID 1159554; in the data active = activity change below about -80%; inconclusive = no clear call, values can overlap the other calls
T cruzi growth-1: inhibitors of T. cruzi proliferation | T. cruzi beta-gal in NIH3T3, GalScreen luminescence, 90 h | inhibition, % at 8.34 µM | 77,000 compounds, 5.9% hits;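 active = mean inhibition above about 93%, with at least 55% of replicates each passing it, limit read from the data, passing the limit was not always enough; inconclusive = only one of those two conditions holds; inactive = neither condition holds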
GASC1 inh: inhibitors of human demethylase GASC-1 KDM4C | GST-KDM4C 2-372, H3K9me3 peptide, LANCE TR-FRET | inhibition, % at 12.5 µM | 96,000 compounds, 0.15% hits | AID 720574;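 active = mean replicate inhibition above about 25%, with at least 55% of replicates also reaching it, limit read from the data, passing the limit was not always enough; inconclusive = only one of those two conditions met; inactive = neither condition met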
Target sequence (Q9H3R0 2-372 limits assumed): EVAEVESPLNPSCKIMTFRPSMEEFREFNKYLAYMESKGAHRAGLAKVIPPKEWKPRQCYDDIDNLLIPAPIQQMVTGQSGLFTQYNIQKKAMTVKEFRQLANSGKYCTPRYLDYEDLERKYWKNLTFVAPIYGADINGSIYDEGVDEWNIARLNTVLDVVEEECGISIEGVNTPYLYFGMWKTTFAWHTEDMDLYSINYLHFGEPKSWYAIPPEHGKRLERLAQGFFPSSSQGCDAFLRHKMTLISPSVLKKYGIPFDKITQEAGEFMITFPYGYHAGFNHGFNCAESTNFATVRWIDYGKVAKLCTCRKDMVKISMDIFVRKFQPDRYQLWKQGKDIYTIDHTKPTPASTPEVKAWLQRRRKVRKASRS
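Material: N-terminal GST-fused human GASC-1 (KDM4C) fragment, residues 2-372. Input: 10 nM enzyme. Incubation: enzyme reaction 30 min, then detection 60 min, both room temperature. Doses: one test concentration per compound. Read-out basis: inhibition from TR-FRET ratio decrease. Detection: LANCE TR-FRET, excitation 340 nm, emissions 618 and 671 nm.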
T cruzi growth-2: blocks T. cruzi growth in NIH3T3 host cells; inhibition, % at 8.35 µM; T. cruzi beta-gal in NIH3T3, GalScreen luminescence, 90 h; AID 651739; 5,600 compounds, 72% hits; shares compounds with T cruzi growth-1;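 active = mean replicate inhibition above about 95% and at least 55% of replicates individually reaching it, limit read from the data; inconclusive = only one of the two criteria is met; inactive = neither criterion is met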
T cruzi growth-3: Trypanosoma cruzi proliferation inhibition; shares compounds with T cruzi growth-1; AID 651740; 5,600 compounds, 21% hits; inhibition, % at 2.09 µM; T. cruzi beta-gal in NIH3T3, GalScreen luminescence, 90 h;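 active = mean inhibition above about 95%, with at least 55% of replicates also reaching it, limit read from the data; inconclusive = meets just one of the two conditions; inactive = meets neither condition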;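 also: plate controls were neutral control median for no effect and positive control median for full effect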
NIH3T3 tox: cytotoxicity in mouse NIH/3T3 fibroblasts; shares compounds with T cruzi growth-1; NIH/3T3 viability, CellTiter-Glo ATP luminescence, 90 h; cytotoxicity (signal decrease), % at 8.35 µM; 5,600 compounds, 14% hits; AID 651742;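 active = mean signal decrease across replicates above about 35% based on untreated-well scatter, with enough replicates individually passing, limit read from the data; inconclusive = no rule stated though some were filed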;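 also: 0% = median of neutral control wells and 100% = median of positive control wells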
3T3 cytotox 2: cytotoxicity in mouse NIH/3T3 fibroblasts; shares compounds with T cruzi growth-1; NIH/3T3 viability, CellTiter-Glo ATP luminescence, 90 h; inhibition, % at 24.9 µM; 5,600 compounds, 56% hits;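 active = mean loss of cell viability signal at or above a set limit, and enough replicates individually reaching it; inconclusive = meets only the mean limit or only the replicate share; inactive = meets neither condition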;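 also: 0% = median of neutral control wells and 100% = median of positive control wells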
Starred values were filed as active, the others as inactive; ? = inconclusive; · = no result given. Shown are actives, neighbours in structure and some others; about 5.8% of the full set was active somewhere.

SMILES | IDH1 mut inh | Pf Dd2 growth | T cruzi growth-1 | GASC1 inh | T cruzi growth-2 | T cruzi growth-3 | NIH3T3 tox | 3T3 cytotox 2
N#Cc1cccc(-c2ccc([C@H]3[C@H]4CN(C(=O)Cc5ccncc5)CCCCN4[C@H]3CO)cc2)c1 | · | -8.5 | 105.4* | -0.1 | 84.2 | 35.4 | -2.6 | 46.6*
COc1cccc(-c2ccc([C@H]3[C@@H](CO)N4CCCCN(C(=O)Cc5ccncc5)C[C@H]34)cc2)c1 | · | -39.1 | 107.4* | -0.8 | 109.6* | 61.4 | 20.4 | 48.4*
O=C(Cc1ccccc1)N1CCCCN2[C@@H](CO)[C@@H](c3ccc(C#CC4(O)CCCC4)cc3)[C@@H]2C1 | · | -28.1 | 93.8 | 0.2 | · | · | · | ·
N#Cc1cccc(-c2ccc([C@H]3[C@H]4CN(C(=O)Cc5ccccc5)CCCCN4[C@H]3CO)cc2)c1 | · | -13.5 | ? | -0.5 | 71.2 | -4.1 | 12.0 | 6.5
N#Cc1ccc(-c2ccc([C@@H]3[C@H](CO)N4CCCCN(C(=O)Cc5ccccc5)C[C@@H]34)cc2)cc1 | · | -25.5 | 91.7 | 0.1 | · | · | · | ·
CC[C@@H]1/C=C\C=C\C[C@H](C)[C@@H](O)[C@](C)(O)C(=O)[C@H](C)[C@@H](O)[C@H](C)C(=O)[C@H](C)[C@@H](O)[C@H](C)/C=C/C(=O)O[C@H]2[C@@H](C)[C@@H](CC1)O[C@@]1(CC[C@@H](C)[C@@H](C[C@H](C)O)O1)[C@@H]2C | 0.0 | · | · | · | · | · | · | ·
O=C(Cc1ccncc1)N1CCCCN2[C@@H](CO)[C@@H](c3ccc(C#CC4(O)CCCC4)cc3)[C@@H]2C1 | · | -10.1 | 109.6* | -0.1 | 26.1 | -13.8 | -17.1 | -8.7
CC(=O)c1c(C)n(Cc2ccccc2)c2c(Cl)c(Cl)c(Cl)c(OCC(=O)O)c12 | 2.6 | · | · | · | · | · | · | ·
COC1CC(O[C@H]2CC[C@@]3(C)C(CCC4C3CC[C@]3(C)C(C5=CC(=O)OC5)CCC43O)C2)OC(C)C1OC1OC(COC2OC(CO)C(O)C(O)C2O)C(O)C(O)C1O (some centres undefined) | 0.2 | · | · | · | · | · | · | ·
COc1ccc(-c2ccc([C@H]3[C@H](CO)N4CCCCN(C(=O)Cc5ccccc5)C[C@@H]34)cc2)cc1 | · | -10.0 | 108.0* | -1.5 | 106.8* | 80.8 | 10.8 | 105.6*
COc1cccc(-c2ccc([C@H]3[C@@H](CO)N4CCCCN(C(=O)Cc5ccncc5)C[C@@H]34)cc2)c1 | · | -50.7 | 110.8* | 0.0 | 110.4* | 49.1 | 12.3 | 23.5
O=C(Cc1ccccc1)N1CCCCN2[C@H](CO)[C@@H](c3ccc(C#Cc4ccccc4)cc3)[C@@H]2C1 | · | -40.2 | 106.4* | 2.0 | 99.8* | 70.0 | 2.8 | 105.5*
O=C(Cc1ccncc1)N1CCCCN2[C@@H](CO)[C@@H](c3ccc(-c4ccncc4)cc3)[C@@H]2C1 | · | 4.9 | 85.3 | -0.4 | · | · | · | ·
O=C(Cc1ccccc1)N1CCCCN2[C@@H](CO)[C@@H](c3ccc(-c4ccccc4)cc3)[C@@H]2C1 | · | -19.3 | ? | -1.5 | 104.0* | 55.8 | 16.1 | 104.6*
COc1cccc(-c2ccc([C@H]3[C@H](CO)N4CCCCN(C(=O)Cc5ccncc5)C[C@@H]34)cc2)c1 | · | -39.9 | 72.7 | 0.4 | · | · | · | ·
CC1C/C=C/C2C3OC3(C)C(C)C3C(Cc4ccccc4)NC(=O)C23OC(=O)O/C=C/C(C)(O)C1=O (centres undefined) | 2.0 | · | · | · | · | · | · | ·
COc1cccc(-c2ccc([C@@H]3[C@@H](CO)N4CCCCN(C(=O)Cc5ccncc5)C[C@@H]34)cc2)c1 | · | -51.7 | 63.4 | -0.1 | · | · | · | ·
O=C(Cc1ccccc1)N1CCCCN2[C@@H](CO)[C@H](c3ccc(C#CC4(O)CCCC4)cc3)[C@@H]2C1 | · | -28.0 | 108.7* | -0.1 | 102.4* | 28.4 | 11.3 | 33.2*
CC[C@H]1CN2CCc3cc(OC)c(OC)cc3[C@@H]2C[C@@H]1C[C@H]1NCCc2cc(O)c(OC)cc21 | 1.5 | · | · | · | · | · | · | ·
O=C1Nc2cc(Cl)c(Cl)cc2N2CCNCC12 (centres undefined) | 1.5 | · | · | · | · | · | · | ·
COc1cccc(-c2ccc([C@@H]3[C@H](CO)N4CCCCN(C(=O)Cc5ccncc5)C[C@@H]34)cc2)c1 | · | -43.9 | ? | -0.7 | 82.9 | 18.4 | 8.8 | 35.4*
O=C(Cc1ccccc1)N1CCCCN2[C@H](CO)[C@H](c3ccc(C#CC4(O)CCCC4)cc3)[C@@H]2C1 | · | 2.1 | 103.4* | -0.9 | 76.0 | 39.0 | 11.2 | 14.9
